# Results taken from PubChem BioAssay.
# Activity calls are given as the source filed them.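 How the source made its calls, unless noted: active means viability at or below 30% in both replicate assays; inconclusive means viability at or below 30% in just one of the two assays; inactive means the rest.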
# Legend:
# [1] = Her2 expression decrease, cell viability multiplex – SKBR3 breast tumor cells, AlphaScreen, ATP viability, primary screen (AID 461;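 active means Her2 level under about 52% in both replicate screens, with viability over 70% of control, limit read from the data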;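 on Her2 level: lower value means less Her2 protein in the cells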;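 on viability: percent of carrier control wells set as 100% viability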); conditions: SKBR3 Her2 protein level, 18-24 h, measured here: SKBR3 viability, ATP luminescence, at 10 µM
# [2] = target: Receptor tyrosine-protein kinase erbB-2 (Homo sapiens) (UniProt P04626); assay: as above; conditions: 18-24 h, at 10 µM, stronger effect = lower value
# Chain of Receptor tyrosine-protein kinase erbB-2 (Homo sapiens) (P04626 whole entry, looked up): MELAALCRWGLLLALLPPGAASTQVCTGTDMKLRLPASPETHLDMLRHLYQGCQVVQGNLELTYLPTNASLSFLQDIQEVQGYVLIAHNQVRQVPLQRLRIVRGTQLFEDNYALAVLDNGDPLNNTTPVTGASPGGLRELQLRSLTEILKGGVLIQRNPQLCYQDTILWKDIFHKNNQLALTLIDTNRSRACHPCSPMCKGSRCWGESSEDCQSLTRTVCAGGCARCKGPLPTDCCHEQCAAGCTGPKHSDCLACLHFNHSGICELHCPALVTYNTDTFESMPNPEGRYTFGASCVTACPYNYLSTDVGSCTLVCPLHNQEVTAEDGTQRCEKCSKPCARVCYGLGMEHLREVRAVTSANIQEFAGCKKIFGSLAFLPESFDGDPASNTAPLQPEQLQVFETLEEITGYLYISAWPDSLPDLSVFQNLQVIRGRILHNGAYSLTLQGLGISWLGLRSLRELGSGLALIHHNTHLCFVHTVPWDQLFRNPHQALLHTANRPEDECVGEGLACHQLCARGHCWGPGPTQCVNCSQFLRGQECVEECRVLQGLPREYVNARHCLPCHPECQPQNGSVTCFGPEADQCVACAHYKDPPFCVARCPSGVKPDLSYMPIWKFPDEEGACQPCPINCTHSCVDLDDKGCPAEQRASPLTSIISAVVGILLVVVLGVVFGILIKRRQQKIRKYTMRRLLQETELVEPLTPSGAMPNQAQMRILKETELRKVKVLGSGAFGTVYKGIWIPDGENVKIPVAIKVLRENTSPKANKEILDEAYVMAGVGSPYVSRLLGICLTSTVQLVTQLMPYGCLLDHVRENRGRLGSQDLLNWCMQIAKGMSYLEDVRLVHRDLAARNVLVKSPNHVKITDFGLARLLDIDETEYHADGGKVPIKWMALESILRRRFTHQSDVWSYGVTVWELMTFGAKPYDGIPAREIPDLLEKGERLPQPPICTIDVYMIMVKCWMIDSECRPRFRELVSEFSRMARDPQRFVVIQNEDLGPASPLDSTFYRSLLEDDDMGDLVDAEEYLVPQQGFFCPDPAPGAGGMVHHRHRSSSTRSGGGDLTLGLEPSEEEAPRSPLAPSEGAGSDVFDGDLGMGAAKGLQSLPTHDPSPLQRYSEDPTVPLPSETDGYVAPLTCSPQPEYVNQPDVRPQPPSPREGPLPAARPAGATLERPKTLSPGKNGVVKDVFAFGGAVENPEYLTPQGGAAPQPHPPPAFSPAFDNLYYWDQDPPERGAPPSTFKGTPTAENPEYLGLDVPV
# [3] = reduced viability of SK-BR-3 breast cancer cells – cell-based, 24 h, human, pilot screen (AID 572;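 active means viability at or below 10% of carrier control in both of two separate runs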;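 further: compound exposure lasted between 18 and 24 h rather than exactly 24 h; 100% = carrier-treated control wells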); conditions: SK-BR-3 viability, CellTiter-Glo luminescence, at 10 µM, stronger effect = lower value
# [4] = HUVEC growth inhibition – cell-based, human, primary screen (AID 575); conditions: HUVEC proliferation, CellTiter-Glo luminescence, 72 h; at 10 µM; stronger effect = lower value;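 further: 100% = median of untreated cell wells with 0.1% DMSO on each plate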
# Outline: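 Test system: primary human umbilical vein endothelial cells; medium: endothelial basal medium with 2% FBS plus growth supplements; dosing: 10 µM compound only; times: 72 h treatment at 37 °C; signal: CTG luminescence; read-out: % viability relative to median vehicle-well signal on each plate; control set: vehicle and MePR control wells; plate: 384-well, collagen-coated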
# [5] = H69AR cell proliferation blockers – human, duplicate replicates, primary screen (AID 580;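 active means viability at or under a set limit in both replicates, limit being median viability minus 3 SD, cut at about 48% in these data, passing the limit was not always enough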;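 further: 100% = mean luminescence of untreated wells and 0% = no signal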); conditions: H69AR lung tumor cells viability, ATP luminescence, 72 h; at 10 µM; stronger effect = lower value
# [6] = MRP1 drug-resistance reversers in H69AR cells – cell-based, doxorubicin co-treatment, pilot screen (AID 601;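 active means viability loss from added drug above about 55%, and viability with drug at most 40%, in both replicates, limit read from the data, passing the limit was not always enough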); conditions: CellTiter-Glo, 72 h, at 10 µM; for differential viability (reversal): stronger effect = higher value
# [7] = yeast transport mutant growth inhibition pilot in 384-well plates, post-Golgi transport modulator project (AID 636; in the data active means inhibition above about 31%); conditions: absorbance 615 nm, about 18 h, stronger effect = higher value
# [8] = growth suppression of yeast trafficking mutant, preliminary HTS, modulators of trafficking downstream of Golgi apparatus project, 1536-format plate, OD 615 nm (AID 637; in the data active means inhibition above about 30%); conditions: yeast transport mutant growth, absorbance 615 nm, 18 h; stronger effect = higher value
# [9] = H69AR cells + 2 uM doxorubicin, measured here: viability with 2 uM doxorubicin, stronger effect = lower value
# [10] = H69AR cells, compound alone cytotoxicity
SMILES,viability [1] [%],Her2 level [2],viability [3],viability [4],viability [5],differential viability (reversal) ([6]; H69AR cells + 2 uM doxorubicin),"viability [6, 9] [%]","viability [6, 10] [%]",inhibition [7],inhibition [8]
Cc1cc(OCC(=O)N2CCOCC2)cc2oc(=O)c3ccccc3c12,108,100% (inactive),108% (inactive),109% (inactive),85.1% (inactive),-0.74% (inactive),85.9,85.1,0.39% (inactive),-10.8% (inactive)
O=C1NC(c2cccs2)Nc2ccccc21 (stereo not given),107,86.5% (inactive),107% (inactive),111% (inactive),86.7% (inactive),-4.77% (inactive),91.4,86.7,-8.03% (inactive),-9.52% (inactive)
O=C(c1cnn2c(C(F)F)cc(C3CC3)nc12)N1CCOCC1,104,102% (inactive),104% (inactive),107% (inactive),113% (inactive),19.2% (inactive),93.5,113,-3.29% (inactive),-10.2% (inactive)
CCOC(=O)c1ccc(NC(=O)c2ccc(NS(C)(=O)=O)cc2)cc1,97,83% (inactive),97% (inactive),92.1% (inactive),82.9% (inactive),3.85% (inactive),79,82.9,-0.8% (inactive),-4.92% (inactive)
Cc1ccc(C(=O)C2COC(=O)C2)cc1 (stereo not given),109,80.5% (inactive),109% (inactive),95.7% (inactive),85.3% (inactive),3.12% (inactive),82.2,85.3,-1.97% (inactive),-4.84% (inactive)
CCC(=O)N1CCc2cc(Br)cc(S(=O)(=O)CCC(=O)NCC3CCCO3)c21 (stereo not given),118,90% (inactive),118% (inactive),106% (inactive),92.8% (inactive),13.4% (inactive),79.4,92.8,-6.35% (inactive),6% (inactive)
CCCN1C2=C(C(=O)CCC2)C(c2ccc(O)c(Br)c2)C2=C1CCCC2=O,96,85.5% (inactive),96% (inactive),96.8% (inactive),91.8% (inactive),-1.01% (inactive),92.8,91.8,-7.11% (inactive),2% (inactive)
O=c1[nH]cnc2c1C1(CCCC1)Cc1ccccc1-2,95.5,90% (inactive),95.5% (inactive),93.1% (inactive),100% (inactive),11.5% (inactive),88.7,100,-0.26% (inactive),-0.5% (inactive)
